ChEMBL document CHEMBL3576833, “Design and Synthesis of Acetylenyl Benzamide Derivatives as Novel Glucokinase Activators for the Treatment of T2DM” (ACS Med Chem Lett, 2015)
Calls of active or inactive are those of the source. The calls are words filed in the database; no cut-off is given here.

How the values were obtained:
[1] = target: T1, Hexokinase-4 (Rattus norvegicus) (UniProt P17712); experiment: Activation of glucokinase in rat primary hepatocytes assessed as increase in 5.6 mM 2-deoxy-D-[3H]-glucose uptake after 4 hrs by scintillation counting analysis relative to control; format: cell-based; conditions: Hepatocyte
T1 sequence (whole entry): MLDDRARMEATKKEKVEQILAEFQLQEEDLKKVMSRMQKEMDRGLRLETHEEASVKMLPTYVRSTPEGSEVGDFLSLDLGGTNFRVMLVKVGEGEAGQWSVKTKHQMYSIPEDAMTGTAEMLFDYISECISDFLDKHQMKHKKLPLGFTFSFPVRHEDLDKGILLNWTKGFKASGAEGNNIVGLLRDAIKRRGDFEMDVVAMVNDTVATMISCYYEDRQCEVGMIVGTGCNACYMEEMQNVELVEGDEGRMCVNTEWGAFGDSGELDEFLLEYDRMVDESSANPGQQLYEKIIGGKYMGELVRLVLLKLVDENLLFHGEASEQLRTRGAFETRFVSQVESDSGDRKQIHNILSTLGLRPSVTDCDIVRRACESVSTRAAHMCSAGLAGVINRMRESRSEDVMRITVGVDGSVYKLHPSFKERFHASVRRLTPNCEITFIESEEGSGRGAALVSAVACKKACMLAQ
Method in brief: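 Rat primary hepatocytes; uptake measured under glucose stimulation, with glucose raised from 0 mM to 5.6 mM; activity expressed as fold increase in glucose uptake.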

[2] = target: T2, Hexokinase-4 (Homo sapiens) (UniProt P35557); experiment: Activation of recombinant human pancreatic glucokinase using 10 mM glucose as substrate assessed as enzyme half maximal saturation concentration at 1 uM by G6PDH coupled assay
T2 sequence (whole entry): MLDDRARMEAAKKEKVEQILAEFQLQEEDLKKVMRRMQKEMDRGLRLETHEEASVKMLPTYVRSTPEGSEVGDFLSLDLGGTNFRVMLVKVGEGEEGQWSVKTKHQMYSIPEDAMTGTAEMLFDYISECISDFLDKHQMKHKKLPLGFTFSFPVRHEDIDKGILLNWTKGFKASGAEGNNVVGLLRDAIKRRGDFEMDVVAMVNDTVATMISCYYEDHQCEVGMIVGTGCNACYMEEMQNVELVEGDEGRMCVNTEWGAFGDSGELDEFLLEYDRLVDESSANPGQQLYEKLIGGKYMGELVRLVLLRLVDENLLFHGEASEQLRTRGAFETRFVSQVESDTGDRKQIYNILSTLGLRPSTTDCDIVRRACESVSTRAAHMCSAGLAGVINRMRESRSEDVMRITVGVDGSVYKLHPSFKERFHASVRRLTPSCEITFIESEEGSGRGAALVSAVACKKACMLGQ

[3] = target: T3, Hexokinase-2 (Homo sapiens) (UniProt P52789); experiment: Effect on hexokinase-2 (unknown origin)
T3 sequence (whole entry): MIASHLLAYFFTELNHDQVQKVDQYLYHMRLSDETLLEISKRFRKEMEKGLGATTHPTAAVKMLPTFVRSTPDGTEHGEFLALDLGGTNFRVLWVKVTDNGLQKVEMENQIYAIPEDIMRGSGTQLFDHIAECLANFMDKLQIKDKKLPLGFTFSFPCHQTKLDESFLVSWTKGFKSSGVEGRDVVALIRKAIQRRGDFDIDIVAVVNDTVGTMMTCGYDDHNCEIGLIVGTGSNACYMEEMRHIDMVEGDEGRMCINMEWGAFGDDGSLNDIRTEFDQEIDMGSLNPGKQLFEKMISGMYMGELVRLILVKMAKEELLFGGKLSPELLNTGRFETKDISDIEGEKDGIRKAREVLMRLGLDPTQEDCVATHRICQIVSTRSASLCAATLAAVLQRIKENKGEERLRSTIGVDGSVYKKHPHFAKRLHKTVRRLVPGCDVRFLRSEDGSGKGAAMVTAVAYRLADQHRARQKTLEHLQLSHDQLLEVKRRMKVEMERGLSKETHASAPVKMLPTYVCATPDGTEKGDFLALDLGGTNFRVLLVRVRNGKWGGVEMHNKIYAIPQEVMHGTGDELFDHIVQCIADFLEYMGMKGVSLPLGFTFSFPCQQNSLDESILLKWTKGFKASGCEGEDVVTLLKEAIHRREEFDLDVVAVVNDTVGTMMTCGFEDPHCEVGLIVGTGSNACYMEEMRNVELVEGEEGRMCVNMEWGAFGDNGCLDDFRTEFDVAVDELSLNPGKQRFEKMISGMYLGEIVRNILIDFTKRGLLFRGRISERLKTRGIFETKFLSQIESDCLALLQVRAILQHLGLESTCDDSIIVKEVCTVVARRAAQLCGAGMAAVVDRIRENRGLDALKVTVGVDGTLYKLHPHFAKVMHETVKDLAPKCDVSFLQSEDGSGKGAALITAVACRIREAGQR

[4] = tested on: Mus musculus; experiment: Antidiabetic activity in po dosed C57BL/6J mouse assessed as blood glucose lowering effect administered 30 mins prior to glucose challenge measured over 180 mins by OGTT; format: functional, organism-based
Method in brief: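 Oral glucose tolerance test in C57BL/6J mice with oral dosing. Blood glucose was followed after the glucose challenge, and the result was expressed as the % reduction in blood glucose AUC.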

[5] = target: T4, Hexokinase-1 (Homo sapiens) (UniProt P19367); experiment: Effect on hexokinase-1 (unknown origin)
T4 sequence (whole entry): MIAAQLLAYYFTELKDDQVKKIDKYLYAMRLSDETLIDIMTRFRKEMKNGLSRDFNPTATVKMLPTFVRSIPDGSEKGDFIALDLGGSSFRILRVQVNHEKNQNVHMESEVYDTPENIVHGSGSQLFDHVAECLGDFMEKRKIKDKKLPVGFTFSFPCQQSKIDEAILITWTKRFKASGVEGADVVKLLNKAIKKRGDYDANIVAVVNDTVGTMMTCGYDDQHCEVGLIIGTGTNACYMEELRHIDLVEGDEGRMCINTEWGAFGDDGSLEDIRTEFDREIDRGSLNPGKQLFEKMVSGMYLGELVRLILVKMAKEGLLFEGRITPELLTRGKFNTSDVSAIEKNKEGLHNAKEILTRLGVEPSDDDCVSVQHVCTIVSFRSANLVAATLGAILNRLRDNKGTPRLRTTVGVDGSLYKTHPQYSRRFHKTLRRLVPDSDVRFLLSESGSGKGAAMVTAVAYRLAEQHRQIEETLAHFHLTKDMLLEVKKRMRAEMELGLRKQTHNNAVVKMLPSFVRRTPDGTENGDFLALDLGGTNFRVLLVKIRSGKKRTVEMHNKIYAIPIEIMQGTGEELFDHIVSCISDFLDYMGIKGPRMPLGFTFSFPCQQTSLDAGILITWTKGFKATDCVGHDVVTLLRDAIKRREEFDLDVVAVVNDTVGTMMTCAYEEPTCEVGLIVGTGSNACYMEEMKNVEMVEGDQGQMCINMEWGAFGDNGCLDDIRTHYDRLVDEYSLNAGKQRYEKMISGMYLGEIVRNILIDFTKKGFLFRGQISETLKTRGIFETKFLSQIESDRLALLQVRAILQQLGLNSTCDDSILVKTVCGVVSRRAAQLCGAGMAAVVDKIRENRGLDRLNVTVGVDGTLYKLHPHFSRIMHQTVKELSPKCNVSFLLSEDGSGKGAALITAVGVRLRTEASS

[6] = target: T1, Hexokinase-4 (Rattus norvegicus); experiment: Activation of glucokinase in 0 to 5.6 mM glucose-stimulated Sprague-Dawley rat pancreatic islets assessed as increase in insulin secretion after 1 hr by ELISA relative to control
[7] = tested on: Mus musculus; experiment: Antidiabetic activity in C57BL/6J mouse assessed as reduction of blood glucose level at 10 mg/kg, po after 60 mins by fasted glucose tolerance test; format: functional, organism-based
Method in brief: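 Fasted glucose tolerance test in C57BL/6J mice. Animals were fasted and dosed orally, with no glucose challenge. Blood glucose was measured at 60 min.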

fold change (FC) [1] | Activity [2] | Structure (SMILES) | also measured
2.37 | 3.88 mM | COC[C@H](C)Oc1cc(C#CCNc2ncccn2)cc(C(=O)Nc2ccn(C)n2)c1 | 
1.91 | 2.01 mM | CCN(CC)c1cccc(C#Cc2cc(O[C@@H](C)COC)cc(C(=O)Nc3ccn(C)n3)c2)c1 | 
1.75 | 0.95 mM | COC[C@H](C)Oc1cc(C#Cc2cccc(OCC#N)c2)cc(C(=O)Nc2ccn(C)n2)c1 | 
2.62 | 0.55 mM | COC[C@H](C)Oc1cc(C#Cc2cccc(NCCN3CCOCC3)c2)cc(C(=O)Nc2ccn(C)n2)c1 | 
2.64 | 2.13 mM | COC[C@H](C)Oc1cc(C#Cc2ccc3c(c2)OCO3)cc(C(=O)Nc2ccn(C)n2)c1 | 
2.16 | 0.84 mM | COC[C@H](C)Oc1cc(C#Cc2cccc(N)c2)cc(C(=O)Nc2ccn(C)n2)c1 | Activity [3]: inactive; Activity [4]: Dose-dependent effect; Activity [5]: inactive; fold change (FC) [6]: 2.13
1.71 | 4.04 mM | COCC#Cc1cc(O[C@@H](C)COC)cc(C(=O)Nc2ccn(C)n2)c1 | 
2.05 | 0.73 mM | COC[C@H](C)Oc1cc(C#Cc2ccc(N)cc2)cc(C(=O)Nc2ccn(C)n2)c1 | 
1.89 | 0.35 mM | COC[C@H](C)Oc1cc(C#Cc2cccc(OCCN3CCOCC3)c2)cc(C(=O)Nc2ccn(C)n2)c1 | 
1.31 | 5.51 mM | COC[C@H](C)Oc1cc(C#CCN(C)C)cc(C(=O)Nc2ccn(C)n2)c1 | 
1.57 | 1.37 mM | COC[C@H](C)Oc1cc(C#Cc2cccc(O)c2)cc(C(=O)Nc2ccn(C)n2)c1 | 
2.64 | 0.73 mM | COC[C@H](C)Oc1cc(C#Cc2ccccc2OC)cc(C(=O)Nc2ccn(C)n2)c1 | 
2.83 | 0.51 mM | COC[C@H](C)Oc1cc(C#Cc2cccc(NCCN3CCCC3)c2)cc(C(=O)Nc2ccn(C)n2)c1 | 
2.79 | 0.61 mM | COC[C@H](C)Oc1cc(C#Cc2cccc(NCCN3CCCCC3)c2)cc(C(=O)Nc2ccn(C)n2)c1 | 
1.99 | 0.46 mM | COC[C@H](C)Oc1cc(C#Cc2ccc3[nH]ccc3c2)cc(C(=O)Nc2ccn(C)n2)c1 | 
2.43 | 0.76 mM | COC[C@H](C)Oc1cc(C#Cc2cccc(N(C)C)c2)cc(C(=O)Nc2ccn(C)n2)c1 | 
2.03 | 0.17 mM | COC[C@H](C)Oc1cc(C#Cc2cccc(NCCN(C)C)c2)cc(C(=O)Nc2ccn(C)n2)c1 | 
2.43 | 0.73 mM | COC[C@H](C)Oc1cc(C#Cc2cccc(OCCN3CCCC3)c2)cc(C(=O)Nc2ccn(C)n2)c1 | 
2.36 | 2.25 mM | COC[C@H](C)Oc1cc(C#Cc2cccc(OCCN3CCCCC3)c2)cc(C(=O)Nc2ccn(C)n2)c1 | 
2.18 | 1.23 mM | COCCNc1cccc(C#Cc2cc(O[C@@H](C)COC)cc(C(=O)Nc3ccn(C)n3)c2)c1 | 
2.36 | 0.9 mM | COC[C@H](C)Oc1cc(C#Cc2cccc(NCCn3ccnc3C)c2)cc(C(=O)Nc2ccn(C)n2)c1 | 
 |  | COC[C@H](C)Oc1cc(Oc2cnc(C(=O)N3CCC3)cn2)cc(C(=O)Nc2cnc(C)cn2)c1 | Activity [7]: Active
2.5 | 0.55 mM | COC[C@H](C)Oc1cc(C#CCOC2CCCCO2)cc(C(=O)Nc2ccn(C)n2)c1 (stereo partly specified) | 
2.03 | 1.84 mM | COC[C@H](C)Oc1cc(C#Cc2cccc(OC(C)C)c2)cc(C(=O)Nc2ccn(C)n2)c1 | 
